According to ChEMBL document CHEMBL1122071, “Avermectin acyl derivatives with anthelmintic activity” (1982):

Tests used:
Format in all cases: functional
Cooperia oncophora [1] = test: Anthelmintic efficacy against adult Cooperia oncopphora (C.o) in sheep at dose of 0.25 mg/kg administered orally; 60-89%
Outline: (§1)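 Lambs experimentally infected with mixed gastrointestinal nematodes (H. contortus, O. circumcincta, T. axei, T. colubriformis, C. oncophora, Oe. columbianum) were dosed orally, 1–3 sheep per dose. An untreated infected group of 6 was included, with worm burdens given as the geometric mean number of worms per lamb. Efficacy was scored against adult and, where listed, EL4 stages.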

Haemonchus contortus [2] = test: Anthelmintic efficacy against adult Haemonchus contortus (H.c) in sheep at dose of 0.25 mg/kg administered orally; details: route oral; outline: as §1
[3] = test system: Oesophagostomum columbianum; test: Anthelmintic efficacy against Oseophagostomum columbianum (Oe. c) in sheep at dose of 0.25 mg/kg administered orally; details: route oral; outline: as §1
[4] = test system: Teladorsagia circumcincta; test: Anthelmintic efficacy against adult Ostertagia circumcincta (O. c) in sheep at dose of 0.25 mg/kg administered orally; 60-89%; outline: as §1
Trichostrongylus axei [5] = test: Anthelmintic efficacy against Trichostrongylus axei (T.a) in sheep at dose of 0.25 mg/kg administered orally; 20-59%; outline: as §1
[6] = test system: Trichostrongylus colubriformis; test: Minimal dose necessary to eliminate > 83% of Trichostrongylus colubriformis infection in gerbils
[7] = test system: Trichostrongylus colubriformis; test: Anthelmintic efficacy against Trichostrongylus colubriformis (T.c) in sheep at dose of 0.25 mg/kg administered orally; 60-89%; outline: as §1
Cooperia oncophora [8] = test: Anthelmintic efficacy against adult Cooperia oncopphora (C.o) in sheep at dose of 0.25 mg/kg administered orally; details: route oral; outline: as §1
Cooperia oncophora [9] = test: Anthelmintic efficacy against adult Cooperia oncopphora (C.o) in sheep at dose of 0.15 mg/kg administered orally; details: route oral; outline: as §1
Haemonchus contortus [10] = test: Anthelmintic efficacy against adult Haemonchus contortus (H.c) in sheep at dose of 0.15 mg/kg administered orally; details: route oral; outline: as §1
[11] = test system: Oesophagostomum columbianum; test: Anthelmintic efficacy against Oseophagostomum columbianum (Oe. c) in sheep at dose of 0.15 mg/kg administered orally; details: route oral; outline: as §1
[12] = test system: Teladorsagia circumcincta; test: Anthelmintic efficacy against immature (EL4) Ostertagia circumcincta (O. c) in sheep at dose of 0.15 mg/kg administered orally; 20-59%
[13] = test system: Teladorsagia circumcincta; test: Anthelmintic efficacy against adult (EL4) Ostertagia circumcincta (O. c) in sheep at dose of 0.15 mg/kg administered orally; details: route oral; outline: as §1
[14] = test system: Teladorsagia circumcincta; test: Anthelmintic efficacy against adult Ostertagia circumcincta (O. c) in sheep at dose of 0.25 mg/kg administered orally; details: route oral; outline: as §1
Trichostrongylus axei [15] = test: Anthelmintic efficacy against Trichostrongylus axei (T.a) in sheep at dose of 0.15 mg/kg administered orally; details: route oral; outline: as §1
Trichostrongylus axei [16] = test: Anthelmintic efficacy against Trichostrongylus axei (T.a) in sheep at dose of 0.25 mg/kg administered orally; details: route oral; outline: as §1
[17] = test system: Trichostrongylus colubriformis; test: Anthelmintic efficacy against Trichostrongylus colubriformis (T.c) in sheep at dose of 0.15 mg/kg administered orally; details: route oral; outline: as §1
[18] = test system: Trichostrongylus colubriformis; test: Anthelmintic efficacy against Trichostrongylus colubriformis (T.c) in sheep at dose of 0.25 mg/kg administered orally; details: route oral; outline: as §1

SMILES	Efficacy (Cooperia oncophora [1])	Efficacy (Haemonchus contortus [2])	Efficacy [3]	Efficacy [4]	Efficacy (Trichostrongylus axei [5])	Dose [6]	Efficacy [7]	Efficacy (Cooperia oncophora [8])	Efficacy (Cooperia oncophora [9])	Efficacy (Haemonchus contortus [10])	Efficacy [11]	Efficacy [12]	Efficacy [13]	Efficacy [14]	Efficacy (Trichostrongylus axei [15])	Efficacy (Trichostrongylus axei [16])	Efficacy [17]	Efficacy [18]
CC[C@H](C)[C@H]1O[C@]2(CC(OC(C)=O)[C@@H]1C)C[C@@H]1C[C@@H](C/C=C(\C)[C@@H](OC3CC(OC)C(OC4CC(OC)C(OC(C)=O)C(C)O4)C(C)O3)[C@@H](C)/C=C/C=C3\CO[C@@H]4[C@H](OC)C(C)=C[C@@H](C(=O)O1)[C@]34O)O2 (stereo partly specified)	60%	>90%	>90%	60%	20%	0.5 mg/kg	60%	–	–	–	–	–	–	–	–	–	–	–
CC[C@H](C)[C@H]1O[C@]2(C=C[C@@H]1C)C[C@@H]1C[C@@H](C/C=C(\C)[C@@H](O[C@H]3C[C@@H](OC)[C@@H](O[C@H]4C[C@@H](OC)[C@@H](OC(C)=O)[C@H](C)O4)[C@H](C)O3)[C@@H](C)/C=C/C=C3\CO[C@@H]4[C@H](OC(C)=O)C(C)=C[C@@H](C(=O)O1)[C@]34O)O2	–	>90%	>90%	–	–	0.25 mg/kg	–	>90%	>90%	>90%	>90%	20%	>90%	>90%	>90%	>90%	>90%	>90%
